From ChEMBL document CHEMBL4837219, “Chemical modification of NSC12 leads to a specific FGF-trap with antitumor activity in multiple myeloma” (Eur J Med Chem, 2021) come the findings set out here.

The source made the active and inactive calls. The calls are words filed in the database; no cut-off is given here.

Series [1] relates to KMS-11. Kind of series: Trapping activity at FGF in human KMS-11 cells assessed as inhibition of FGFR3 phosphorylation at 6 uM measured after 6 hrs by western blot analysis. In kind it is cell-based. The method in brief:
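KMS-11 cells treated for 6 h with compound at 6.0 µM, then lysed in NP-40 buffer containing orthovanadate and protease inhibitors. Phospho-FGFR3 detected by western blot with anti-phospho-Y724 antibody, using β-actin or α-tubulin as loading control. Result expressed as % inhibition of FGFR3 phosphorylation by densitometry.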

Series [2] concerns KMS-11. Kind of series: Antiproliferative activity against human KMS-11 cells assessed as reduction in cell viability incubated for 48 hrs by propidium iodide staining-based flow cytometric analysis. In kind it is functional. The note with it: KMS-11, 48 h. Put shortly:
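KMS-11 cells (maintained in RPMI1640 with 10% heat-inactivated FBS and 2.0 mM glutamine) exposed to increasing concentrations of compound for 48 h. Viable PI-negative cells counted by flow cytometry using the analyzer's absolute counting function. IC50 is the concentration giving 50% inhibition of proliferation, taken as the mean of at least 2 experiments run in triplicate.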

Series [3] addresses T1, Estrogen receptor (Homo sapiens) (UniProt P03372).
T1 sequence (whole entry): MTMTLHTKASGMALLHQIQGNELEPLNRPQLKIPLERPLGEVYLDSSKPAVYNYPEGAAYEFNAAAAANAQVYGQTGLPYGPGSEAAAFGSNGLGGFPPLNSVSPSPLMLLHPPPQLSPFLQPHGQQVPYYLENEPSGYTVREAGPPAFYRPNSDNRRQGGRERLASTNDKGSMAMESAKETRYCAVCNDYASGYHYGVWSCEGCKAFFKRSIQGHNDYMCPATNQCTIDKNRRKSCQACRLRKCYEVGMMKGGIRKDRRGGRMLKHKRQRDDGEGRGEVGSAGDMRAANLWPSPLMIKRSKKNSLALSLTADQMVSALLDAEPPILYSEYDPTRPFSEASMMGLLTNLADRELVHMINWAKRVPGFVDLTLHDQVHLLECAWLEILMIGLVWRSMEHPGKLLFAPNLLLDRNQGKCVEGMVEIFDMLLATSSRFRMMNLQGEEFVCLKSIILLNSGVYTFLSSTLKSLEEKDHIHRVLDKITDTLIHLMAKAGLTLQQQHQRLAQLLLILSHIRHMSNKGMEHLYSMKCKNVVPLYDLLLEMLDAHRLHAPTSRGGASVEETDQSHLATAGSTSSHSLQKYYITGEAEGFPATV
In words: Displacement of [3H]estradiol from human full length recombinant ERalpha expressed in baculovirus-infected Sf9 cells at 5 uM incubated for 120 mins by radiometric scintillation counting analysis. Put shortly:
(§1)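 Radioligand competition binding to human ERα or ERβ, run as an outsourced panel assay. Readout is % inhibition of specific [3H]estradiol binding at 5.0 and 50 µM compound. Run in duplicate, and the mean of the duplicates is reported.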
(In general: Displacement assays read how much labelled ligand stays bound in the presence of the test substance.)

The target in series [4] is T1, Estrogen receptor (Homo sapiens). In words: Displacement of [3H]estradiol from human full length recombinant ERalpha expressed in baculovirus-infected Sf9 cells at 50 uM incubated for 120 mins by radiometric scintillation counting analysis. The method in brief:
as §1

Series [5] addresses Estrogen receptor beta (Homo sapiens) (UniProt Q92731). In words: Displacement of [3H]estradiol from human full length recombinant ERbeta expressed in baculovirus-infected Sf9 cells at 5 uM incubated for 120 mins by radiometric scintillation counting analysis. Put shortly:
as §1

For series [6] the target is unchanged. Kind of series: Displacement of [3H]estradiol from human full length recombinant ERbeta expressed in baculovirus-infected Sf9 cells at 50 uM incubated for 120 mins by radiometric scintillation counting analysis. The method in brief: as §1
The subject of series [7] is KMS-11. Kind of series: Antitumor activity against human KMS-11 cells xenografted in NOD-SCID mouse assessed as tumor growth inhibition at 7.5 mg/kg, ip administered every other day measured at day 17 post-tumor implantation by caliper analysis. In kind it is functional, organism-based. Put shortly:
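Female NOD/SCID mice, six to eight weeks old, injected s.c. with 5 × 10^6 KMS-11 cells in PBS. Once tumors were palpable (10 days), mice were randomized and given 7.5 mg/kg i.p. every other day, with DMSO as vehicle control; n = 5 per group. Tumor volume from caliper measurements, V = (D × d²)/2. Tumors excised and weighed at day 17.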
(A xenograft is tissue or cells of one species grown in another, often human tumour cells in immunodeficient mice.)

Series [8] is described as follows: Total plasma concentration in NOD-SCID mouse at 7.5 mg/kg, ip measured after 90 mins by HPLC/MS/MS analysis. In kind it is ADME, organism-based. The method in brief:
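A single 7.5 mg/kg i.p. dose given to eight-week-old NOD/SCID mice (n = 4). Blood collected at 90 min. Plasma treated with acetonitrile containing internal standard (1:2) to precipitate protein, centrifuged, and the supernatant analyzed by C18 gradient HPLC-MS/MS in ESI-negative MRM mode. Calibration in spiked blank plasma, linear over 1–1000 nM, LOQ 1 nM. Values are mean ± SEM.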

Estrogen receptor beta (Homo sapiens), sequence (Q92731 whole entry): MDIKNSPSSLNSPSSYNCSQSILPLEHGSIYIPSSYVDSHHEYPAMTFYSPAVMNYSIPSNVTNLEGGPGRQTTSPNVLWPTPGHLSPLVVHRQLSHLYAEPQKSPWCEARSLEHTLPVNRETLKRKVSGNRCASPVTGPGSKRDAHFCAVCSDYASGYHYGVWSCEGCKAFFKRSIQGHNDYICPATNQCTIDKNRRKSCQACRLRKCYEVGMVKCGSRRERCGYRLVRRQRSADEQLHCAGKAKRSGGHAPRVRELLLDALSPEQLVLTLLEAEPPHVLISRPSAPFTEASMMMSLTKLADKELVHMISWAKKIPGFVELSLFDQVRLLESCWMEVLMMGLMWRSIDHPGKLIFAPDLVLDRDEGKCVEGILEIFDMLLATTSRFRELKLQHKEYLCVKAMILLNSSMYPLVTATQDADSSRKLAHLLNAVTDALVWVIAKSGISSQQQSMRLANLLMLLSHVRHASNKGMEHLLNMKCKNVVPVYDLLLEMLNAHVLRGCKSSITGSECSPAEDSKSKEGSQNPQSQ

What is called inhibition is how much of the control response was suppressed. As a reminder, the IC50 is the midpoint of a concentration-inhibition curve. Turning to `C[C@]12CC[C@H](O)C[C@@H]1CC[C@@H]1[C@@H]2CC[C@]2(C)[C@@H]([C@@H](O)CC(O)(C(F)(F)F)C(F)(F)F)CC[C@@H]12`, the inhibition with KMS-11 [1] is 89%. The half-inhibitory concentration (IC50) in the series on KMS-11 [2] came to 2.9 µM.
On to `C[C@]12CC[C@H]3[C@@H](CC=C4C[C@@H](O)CC[C@@]43C)[C@@H]1CC[C@@H]2[C@H](O)CCO`, for which the inhibition result in the series on KMS-11 [1] is “inactive”.
With `C[C@]12CC[C@H]3[C@@H](CC=C4C[C@@H](O)CC[C@@]43C)[C@@H]1CC[C@@H]2C(O)CC(O)c1ccccc1` (stereo in doubt; 11a), the inhibition in the series with KMS-11 [1] stood at 49%.
`C[C@]12CC[C@H]3[C@@H](CC=C4C[C@@H](OCCO)CC[C@@]43C)[C@@H]1CC[C@@H]2[C@H](O)CC(O)(C(F)(F)F)C(F)(F)F`: the inhibition in the series on KMS-11 [1] is 85%. In the series on KMS-11 [2], the half-inhibitory concentration (IC50) was determined as 7.7 µM.
The matching figures for `C[C@]12CC[C@H]3[C@@H](CC=C4C[C@@H](O[C@@H]5O[C@H](CO)[C@@H](O)[C@H](O)[C@H]5O)CC[C@@]43C)[C@@H]1CC[C@@H]2[C@@H](O)CC(O)(C(F)(F)F)C(F)(F)F`: 100% and 4 µM.
Turning to `C[C@]12CC[C@H]3[C@@H](CC=C4C[C@@H](O)CC[C@@]43C)[C@@H]1CC[C@@H]2C(O)CC(O)c1ccccn1` (stereo in doubt; 14b), the inhibition with KMS-11 [1] was determined as 34%.
In the case of `C[C@]12CC[C@H]3[C@@H](CC=C4C[C@@H](O)CC[C@@]43C)[C@@H]1CC[C@@H]2[C@@H](O)CC(N)=O`, the inhibition in the series on KMS-11 [1] was determined as 17%.
Regarding `C[C@]12CC[C@H]3[C@@H](CC=C4C[C@@H](O)CC[C@@]43C)[C@@H]1CC[C@@H]2[C@@H](O)CCO`, the inhibition in the series on KMS-11 [1] came to 57%.
As to `C[C@]12CC[C@H]3[C@@H](CC=C4C[C@@H](O)CC[C@@]43C)[C@@H]1CC[C@@H]2[C@@H](O)CC(=O)O`, the inhibition with KMS-11 [1] turned out to be 41%.
For the compound `C[C@]12CC[C@H](O)C[C@@H]1CC[C@@H]1[C@@H]2CC[C@]2(C)[C@@H]([C@H](O)CC(O)(C(F)(F)F)C(F)(F)F)CC[C@@H]12`, the inhibition result with KMS-11 [1] is “inactive”.
Consider `C[C@]12CC[C@H]3[C@@H](CC=C4C/C(=N\O)CC[C@@]43C)[C@@H]1CC[C@@H]2[C@H](O)CC(O)(C(F)(F)F)C(F)(F)F`, for which the inhibition in the series on KMS-11 [1] came to 80%.
On the same count and under the same terms, then `CC(C)(O)C[C@@H](O)[C@H]1CC[C@H]2[C@@H]3CC=C4C[C@@H](O)CC[C@]4(C)[C@H]3CC[C@]12C`, with 32%.
For `C[C@]12CC[C@H]3[C@@H](CC=C4C[C@@H](OC(=O)CN)CC[C@@]43C)[C@@H]1CC[C@@H]2[C@@H](O)CC(O)(C(F)(F)F)C(F)(F)F`, the inhibition in the series on KMS-11 [1] was found to be 93%. Further, in the series on KMS-11 [2], the IC50 amounted to 5.6 µM.
Take `C[C@]12CC[C@H]3[C@@H](CC=C4C[C@@H](O)CC[C@@]43C)[C@@H]1CC[C@@H]2[C@H](O)CC(=O)O`: the inhibition in the series on KMS-11 [1] worked out at 80%.
On the same count and under the same terms, then `C[C@]12CC[C@H]3[C@@H](CC=C4CC(=O)CC[C@@]43C)[C@@H]1CC[C@@H]2[C@H](O)CC(O)(C(F)(F)F)C(F)(F)F`, with 69%; and `C[C@]12CC[C@H]3[C@@H](CC=C4C[C@@H](O)CC[C@@]43C)[C@@H]1CC[C@@H]2C(O)CC(O)c1ccccn1` (stereo in doubt; 14a), with 26%.
Consider `C[C@]12CC[C@H]3[C@@H](CC=C4CC(=NO)CC[C@@]43C)[C@@H]1CC[C@@H]2[C@@H](O)CC(O)(C(F)(F)F)C(F)(F)F`, for which the inhibition with KMS-11 [1] amounted to 51%.
Still for that read-out and setting: then `CC(C)(O)C[C@H](O)[C@H]1CC[C@H]2[C@@H]3CC=C4C[C@@H](O)CC[C@]4(C)[C@H]3CC[C@]12C`, with 46%.
Take `C[C@]12CC[C@H]3[C@@H](CC=C4C[C@@H](O)CC[C@@]43C)[C@@H]1CC[C@@H]2[C@@H](O)CC(O)(C(F)(F)F)C(F)(F)F`: the inhibition in the series with KMS-11 [1] worked out at 81%; in series [3] it was 60.8%; in series [4], 83.3%; in series [5], 74.9%; in series [6] it was 91.9%. Further, in the series with KMS-11 [2], the concentration for half-maximal inhibition (IC50) is 3.4 µM. The result in the series with KMS-11 [7] was Active. Besides, the concentration at 1.5 h in series [8] was 360 nM.
Consider `C[C@]12CC[C@H]3[C@@H](CC=C4C[C@@H](O[C@@H]5O[C@H](CO)[C@@H](O)[C@H](O)[C@H]5O)CC[C@@]43C)[C@@H]1CC[C@@H]2[C@H](O)CC(O)(C(F)(F)F)C(F)(F)F`, for which, in the series on KMS-11 [1], the inhibition result is “inactive”.
Turning to `C[C@]12CC[C@H]3[C@@H](CC=C4CC(=O)CC[C@@]43C)[C@@H]1CC[C@@H]2[C@@H](O)CC(O)(C(F)(F)F)C(F)(F)F`, the inhibition in the series on KMS-11 [1] worked out at 91%. Further, the IC50 in the series on KMS-11 [2] was determined as 3.4 µM.
Regarding `C[C@]12CC[C@H]3[C@@H](CC=C4C/C(=N/O)CC[C@@]43C)[C@@H]1CC[C@@H]2[C@H](O)CC(O)(C(F)(F)F)C(F)(F)F`, the inhibition in the series with KMS-11 [1] amounted to 58%.
Turning to `C[C@]12CC[C@H]3[C@@H](CC=C4C[C@@H](O)CC[C@@]43C)[C@@H]1CC[C@@H]2[C@H](O)CC(O)(C(F)(F)F)C(F)(F)F`, the inhibition entry in the series on KMS-11 [1] is “inactive”. In series [8], the concentration at 1.5 h worked out at 93.1 nM.
On to `C[C@]12CC[C@H]3[C@@H](CC=C4C[C@@H](O)CC[C@@]43C)[C@@H]1CC[C@@H]2C(O)CC(O)c1ccccc1` (stereo in doubt; 11c), for which the inhibition in the series with KMS-11 [1] was found to be 28%.
Same read-out and setting: then `C[C@]12CCC(=O)C[C@@H]1CC[C@@H]1[C@@H]2CC[C@]2(C)[C@@H]([C@@H](O)CC(O)(C(F)(F)F)C(F)(F)F)CC[C@@H]12`, with 82%.
Take `C[C@]12CC[C@H]3[C@@H](CC=C4C[C@@H](OCCO)CC[C@@]43C)[C@@H]1CC[C@@H]2[C@@H](O)CC(O)(C(F)(F)F)C(F)(F)F`: in the series on KMS-11 [1], the inhibition was 71%.
For the compound `C[C@]12CC[C@H]3[C@@H](CC=C4C[C@@H](O)CC[C@@]43C)[C@@H]1CC[C@@H]2[C@H](O)CC(N)=O`, the inhibition in the series with KMS-11 [1] was 44%.
For `C[C@]12CC[C@H]3[C@@H](CC=C4C[C@@H](O)CC[C@@]43C)[C@@H]1CC[C@@H]2C(O)CC(O)c1ccccc1` (stereo in doubt; 11b), the inhibition with KMS-11 [1] is 68%.
